Assay [1] relates to HL-60. The experiment in a line: Cytotoxicity against human HL-60 cells after 72 hrs by MTT assay. It is filed as functional, cell-based. To be noted: HL-60, 72 h. Summed up:
(§1)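 Exponentially growing cells, 1 × 10^4 per well in RPMI 1640 with 10% FBS, treated with 0.3-100 µM for 72 h. DMSO at most 0.1% (v/v). Viability read by MTT reduction as absorbance at 570 nm and expressed as survival relative to control wells. IC50 obtained by curve fitting; means ± SE of three independent experiments, each in triplicate.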
(Formazan colour is commonly taken as a measure of viable cells.)

Assay [2] concerns HL-60. The experiment in a line: Cell cycle arrest in human HL-60 cells assessed as accumulation at G0/G1 phase at 30 uM after 48 hrs by flow cytometry. It is filed as functional. An outline of the steps: (§2)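 Cells grown in RPMI 1640 with 10% heat-inactivated FBS at 37 °C, 5% CO2, exposed to 30 µM for 48 h. Washed in ice-cold PBS, fixed in 75% ethanol at -20 °C for 1 h, then stained with 50 µg/mL propidium iodide plus 100 µg/mL RNase A for 1 h at 37 °C in the dark. Phase distribution read by flow cytometry; mean ± SEM of two experiments.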
On the technique in general: In flow cytometry, cells or beads pass a laser one at a time.

In assay [3] the test system is HL-60. The assay is described as follows: Cell cycle arrest in human HL-60 cells assessed as accumulation at sub G0/G1 phase at 30 uM after 48 hrs by flow cytometry. Type of assay: functional. An outline of the steps:
as §2

The next assay concerns U-937. The assay is described as follows: Cytotoxicity against human U937 cells after 72 hrs by MTT assay. Type of assay: functional, cell-based. The conditions noted are these: U-937, 72 h. Summed up: as §1
The subject of a further assay is A549. The experiment in a line: Cytotoxicity against human A549 cells after 72 hrs by MTT assay. Type of assay: functional, cell-based. To be noted: A549, 72 h. Summed up: as §1
The test system of assay [4] is SK-MEL-1. The assay is described as follows: Cytotoxicity against human SK-MEL-1 cells after 72 hrs by MTT assay. To be noted: SK-MEL-1, 72 h. Type of assay: functional, cell-based. An outline of the steps:
as §1

For assay [5], the system named is HL-60. The assay is described as follows: Cell cycle arrest in human HL-60 cells assessed as accumulation at S phase at 30 uM after 48 hrs by flow cytometry. Type of assay: functional. Summed up:
as §2

The test system of assay [6] is HL-60. The assay is described as follows: Cell cycle arrest in human HL-60 cells assessed as accumulation at G2-M phase at 30 uM after 48 hrs by flow cytometry. It is filed as functional. Summed up: as §2
For assay [7], the system named is HL-60. The experiment in a line: Induction of apoptosis in human HL-60 cells upto 30 uM after 48 hrs by flow cytometry. Type of assay: functional, cell-based. Summed up: (§3)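 HL-60 cells exposed to 30 µM for 48 h. Hypodiploid (apoptotic) fraction quantified by flow cytometry; average ± SE of triplicate determinations from a representative experiment.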
The test system of assay [8] is SK-MEL-1. The assay is described as follows: Induction of apoptosis in human SK-MEL-1 cells assessed as apoptotic bodies at 30 uM after 24 hrs by fluorescence microscopy. Type of assay: functional, cell-based. An outline of the steps:
(§4)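 HL-60 or SK-MEL-1 cells exposed to 30 µM, then DNA-stained with Hoechst 33258 (bisbenzimide). Chromatin condensation, fragmentation and apoptotic bodies assessed by fluorescence microscopy.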

The test system of assay [9] is HL-60. The assay is described as follows: Induction of apoptosis in human HL-60 cells at 30 uM after 48 hrs by flow cytometry. Type of assay: functional. Summed up: as §3
Assay [10] deals with HL-60. The assay is described as follows: Effect on cell death in human HL-60 cells assessed as induction of procaspase 7 cleavage at 30 uM. Type of assay: functional, cell-based. An outline of the steps: (§5)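 HL-60 cells (1 × 10^6) treated in RPMI 1640, lysed in Tris-HCl pH 6.8 with 2% SDS and boiled. Lysates run on 12% SDS-PAGE, transferred to PVDF and probed with anti-caspase-3, -6 or -7 antibodies, then HRP secondary. Bands detected by chemiluminescence; loading checked by Ponceau S staining. One representative blot of three.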

In assay [11] the test system is HL-60. The experiment in a line: Induction of apoptosis in human HL-60 cells assessed as apoptotic bodies at 30 uM after 24 hrs by fluorescence microscopy. It is filed as functional, cell-based. Summed up: as §4
In assay [12] the test system is HL-60. The experiment in a line: Effect on cell death in human HL-60 cells assessed as induction of procaspase 6 cleavage at 30 uM. Type of assay: functional, cell-based. An outline of the steps:
as §5

Assay [13] deals with HL-60. The experiment in a line: Effect on cell death in human HL-60 cells assessed as induction of procaspase 3 cleavage at 30 uM. It is filed as functional, cell-based. Summed up:
as §5

The subject of assay [14] is SK-MEL-1. The experiment in a line: Induction of apoptosis in human SK-MEL-1 cells assessed as fragmentated and condensed chromatin at 30 uM after 24 hrs by fluorescence microscopy. Type of assay: functional, cell-based. An outline of the steps:
as §4

The test system of assay [15] is HL-60. The assay is described as follows: Induction of apoptosis in human HL-60 cells assessed as fragmentated and condensed chromatin at 30 uM after 24 hrs by fluorescence microscopy. It is filed as functional, cell-based. An outline of the steps:
as §4

Assay [16] relates to HL-60. The experiment in a line: Induction of apoptosis in human HL-60 cells assessed as internucleosomal DNA fragmentation at 30 uM after 24 hrs by ethidium bromide assay. Type of assay: functional, cell-based. Summed up: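 HL-60 cells exposed to 30 µM for 24 h. Total cellular DNA isolated, electrophoresed on 2% agarose, stained with ethidium bromide and inspected under UV for internucleosomal laddering.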

Here are results for twelve molecules from ChEMBL document CHEMBL1151724, “Sesquiterpene lactones from Gonospermum gomerae and G. fruticosum and their cytotoxic activities” (J Nat Prod, 2008).

Activity calls are given as the source filed them. The calls are words filed in the database; no cut-off is given here.

`COc1cc([C@@H]2c3cc4c(cc3[C@@H](O[C@@H]3O[C@@H]5CO[C@@H](C)O[C@H]5[C@H](O)[C@H]3O)[C@H]3COC(=O)[C@H]23)OCO4)cc(OC)c1O` [ETOPOSIDE]: the IC50 – broadly, the concentration needed to halve the response being measured – in the assay on HL-60 [1] is 0.25 µM; in the assay on U-937, 0.92 µM; with A549, 5.9 µM; with SK-MEL-1 [4], > 30 µM. Also, the Activity in the assay with HL-60 [2] is listed as 29.4%; in the assay with HL-60 [3], 47.7%; with HL-60 [5], 17.1%; with HL-60 [6] it was 2.6%.

With `C=C1C(=O)O[C@H]2/C=C(/C)[C@@H](OC(C)=O)CC/C(C)=C/[C@@H](OC(=O)/C(C)=C/C)[C@H]12`, in the assay with HL-60 [7], the outcome was inactive.

For `C=C1C(=O)O[C@H]2C[C@@]3(C)[C@H](O)CC[C@@](C)(O)[C@H]3[C@@H](O)[C@H]12`, the outcome in the assay on HL-60 [7] was inactive.

As to `C=C1C(=O)O[C@H]2/C=C(/C)[C@@H](O)CC/C(C)=C/[C@@H](OC(=O)/C(C)=C/C)[C@H]12`, the result with HL-60 [7] was inactive.

For the molecule `C=C1C(=O)O[C@H]2C[C@@]3(C)[C@H](O)CCC(=C)[C@H]3[C@@H](OC(=O)/C(C)=C/C)[C@H]12`, the result in the assay with HL-60 [7] was inactive.

Consider `C=C1C(=O)O[C@H]2C[C@@]3(C)[C@H](OC(C)=O)CCC(=C)[C@H]3[C@@H](OC(=O)/C(C)=C/C)[C@H]12`, for which the outcome in the assay with HL-60 [7] was inactive.

Consider `C=C1C(=O)O[C@H]2C[C@@]3(C)[C@H](OC(C)=O)CC[C@@](C)(O)[C@H]3[C@@H](O)[C@H]12`, for which the IC50 in the assay with HL-60 [1], with U-937, with A549 and with SK-MEL-1 [4] was > 100 µM each time. In addition, in the assay on HL-60 [7], the outcome was inactive.

For the molecule `C=C1C[C@@H]2OC(=O)C(=C)[C@H]2[C@H](OC(=O)/C(C)=C\C)/C=C(\C)CCC1=O`, the result in the assay on HL-60 [7] was inactive.

For `C=CC(C)(O)C/C=C/C(C)(O)CCC(OC(C)=O)C(=C)C` (stereo not given), in the assay on HL-60 [7], the result was inactive.

For `C=C1CC[C@@H](OC(C)=O)[C@]2(C)C[C@H](OC(C)=O)[C@H]3C(=C)C(=O)O[C@@H]3C12` (stereo not given in full), the result in the assay on SK-MEL-1 [8], in the assay with HL-60 [10], in the assay on HL-60 [11], with HL-60 [12], in the assay with HL-60 [13] and in the assay on SK-MEL-1 [14] was Active. The outcome in the assay on HL-60 [15] and with HL-60 [16] was Active. Besides, the Activity in the assay on HL-60 [9] is 30%; in the assay with HL-60 [2], 26.8%; in the assay with HL-60 [3], 30%; in the assay on HL-60 [5], 22%; in the assay with HL-60 [6], 18.5%. For the same molecule, the half-inhibitory concentration (IC50) in the assay with HL-60 [1] was 9.4 µM; in the assay on U-937, 9.2 µM; with A549, 72.4 µM; in the assay on SK-MEL-1 [4], 14.3 µM.

Take `C=C1C(=O)O[C@H]2[C@H]1[C@@H](O)C[C@@]1(C)[C@H](O)CCC(=C)[C@@H]21`: the outcome in the assay on HL-60 [7] was inactive.

For the molecule `C=C1C(=O)O[C@H]2C[C@@]3(C)[C@H](OC(C)=O)CC[C@@](C)(O)[C@H]3[C@@H](OC(C)=O)[C@H]12`, the outcome in the assay on SK-MEL-1 [8], in the assay on HL-60 [10], in the assay with HL-60 [11], in the assay with HL-60 [12], with HL-60 [13] and in the assay with SK-MEL-1 [14] was Active. In addition, the outcome in the assay with HL-60 [15] and with HL-60 [16] was Active. In addition, the Activity in the assay on HL-60 [9] is recorded as 12%; with HL-60 [2], 39.3%; with HL-60 [3] it was 11.8%; with HL-60 [5], 21.5%; with HL-60 [6], 21.8%. In addition, the IC50 in the assay with HL-60 [1] is 13.3 µM; in the assay on U-937, 10.4 µM; in the assay on A549, > 100 µM; in the assay with SK-MEL-1 [4] it was 27.9 µM.
